In ChEMBL document CHEMBL4373653, “FgaPT2, a biocatalytic tool for alkyl-diversification of indole natural products” (Medchemcomm, 2019):
Activity calls are given as the source filed them. The calls are words filed in the database; no cut-off is given here.

Columns and labels:
HCT-116 = test: Cytotoxicity against human HCT116 cells incubated for 48 hrs by Celltiter-blue assay; assay type: cell-based; conditions: HCT-116, 48 h
Method in brief: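 HCT-116 cells, 2.0e3 per well in McCoy's medium, grown 24 h. A baseline CellTiter-Blue reading (90 min, 37 °C; ex 544/em 590 nm) was taken at treatment. Serial dilutions were added at 4X in medium and incubated 48 h, then read again with CellTiter-Blue. Growth was expressed relative to untreated cells, four-parameter dose-response fit to IC50, n = 2, Taxol internal control.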

[1] = target: T1, Tryptophan dimethylallyltransferase (Neosartorya fumigata (strain ATCC MYA-4609 / Af293 / CBS 101355 / FGSCA1100) (Aspergillus fumigatus)) (UniProt Q50EL0); test: Substrate activity at recombinant N-terminal His6-fusion tagged Aspergillus fumigatus FgaPT2 expressed in Escherichia coli BL21 (DE3) assessed as alkylation of L-tryptophan by measuring product formation at pH 7.5 in Tris buffer after 16 hrs by RP-HPLC analysis
T1 sequence (whole entry): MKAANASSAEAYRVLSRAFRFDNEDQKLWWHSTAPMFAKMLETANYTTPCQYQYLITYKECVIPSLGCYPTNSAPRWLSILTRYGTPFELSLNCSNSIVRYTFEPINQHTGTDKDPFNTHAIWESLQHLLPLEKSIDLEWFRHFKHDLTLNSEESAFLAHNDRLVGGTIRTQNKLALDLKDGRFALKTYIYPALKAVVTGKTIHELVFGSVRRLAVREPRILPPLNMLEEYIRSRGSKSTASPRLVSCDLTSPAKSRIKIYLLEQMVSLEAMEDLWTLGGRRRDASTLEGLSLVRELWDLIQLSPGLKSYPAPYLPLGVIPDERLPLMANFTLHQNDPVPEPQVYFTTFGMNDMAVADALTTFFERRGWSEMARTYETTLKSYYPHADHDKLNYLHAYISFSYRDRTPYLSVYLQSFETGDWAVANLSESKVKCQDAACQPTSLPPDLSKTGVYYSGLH
Method in brief: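 The enzyme was codon-optimized and purified by Ni-NTA. Reaction: 1.2 mM alkyl-PP donor, 1 mM L-Trp, 5 μM FgaPT2 in 25 mM Tris pH 7.5, 5 mM MgCl2, 50 mM KCl, 35 °C for 16 h. It was quenched with an equal volume of methanol and centrifuged. Analysis was by RP-HPLC (C18, water/0.1% TFA–acetonitrile gradient, A254). Negative controls omitted the enzyme or the donor.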

[2] = substrate: O=P(O)(O)OP(=O)(O)OCC1=CCCCC1; conditions: Aspergillus fumigatus Af293
[3] = substrate: O=P(O)(O)OP(=O)(O)OCc1ccccc1; conditions: Aspergillus fumigatus Af293
[4] = substrate: O=P(O)(O)OP(=O)(O)OCc1ccc(F)cc1; conditions: Aspergillus fumigatus Af293
[5] = substrate: C/C(Cl)=C/COP(=O)(O)OP(=O)(O)O; conditions: Aspergillus fumigatus Af293
[6] = substrate: C/C=C/COP(=O)(O)OP(=O)(O)O; conditions: Aspergillus fumigatus Af293
[7] = substrate: O=P(O)(O)OP(=O)(O)OCc1ccc(Cl)cc1; conditions: Aspergillus fumigatus Af293
[8] = substrate: COc1cccc(COP(=O)(O)OP(=O)(O)O)c1; conditions: Aspergillus fumigatus Af293
[9] = substrate: C=C/C=C(\C)COP(=O)(O)OP(=O)(O)O; conditions: Aspergillus fumigatus Af293
[10] = substrate: O=P(O)(O)OP(=O)(O)OCC=C1CCCC1; conditions: Aspergillus fumigatus Af293
[11] = substrate: COc1ccccc1COP(=O)(O)OP(=O)(O)O; conditions: Aspergillus fumigatus Af293
[12] = substrate: C=C/C=C/COP(=O)(O)OP(=O)(O)O; conditions: Aspergillus fumigatus Af293
[13] = substrate: CC/C(C)=C/COP(=O)(O)OP(=O)(O)O; conditions: Aspergillus fumigatus Af293
[14] = substrate: C/C=C/C=C(\C)COP(=O)(O)OP(=O)(O)O; conditions: Aspergillus fumigatus Af293
[15] = substrate: O=P(O)(O)OP(=O)(O)OCC=C1CCCCC1; conditions: Aspergillus fumigatus Af293
[16] = substrate: O=P(O)(O)OP(=O)(O)OCc1ccc(Br)cc1; conditions: Aspergillus fumigatus Af293
[17] = substrate: CCC(=CCOP(=O)(O)OP(=O)(O)O)CC; conditions: Aspergillus fumigatus Af293
[18] = substrate: CC(C)=C/C=C/COP(=O)(O)OP(=O)(O)O; conditions: Aspergillus fumigatus Af293
[19] = substrate: O=P(O)(O)OP(=O)(O)OCc1ccccc1; conditions: Aspergillus fumigatus Af293; remark: listed apart in the source
[20] = substrate: O=P(O)(O)OP(=O)(O)OCc1ccc(F)cc1; conditions: Aspergillus fumigatus Af293; remark: listed apart in the source
[21] = substrate: C/C=C/COP(=O)(O)OP(=O)(O)O; conditions: Aspergillus fumigatus Af293; remark: listed apart in the source
[22] = substrate: COc1cccc(COP(=O)(O)OP(=O)(O)O)c1; conditions: Aspergillus fumigatus Af293; remark: listed apart in the source
[23] = substrate: O=P(O)(O)OP(=O)(O)OCC=C1CCCC1; conditions: Aspergillus fumigatus Af293; remark: listed apart in the source
[24] = substrate: COc1ccccc1COP(=O)(O)OP(=O)(O)O; conditions: Aspergillus fumigatus Af293; remark: listed apart in the source
[25] = substrate: O=P(O)(O)OP(=O)(O)OCC=C1CCCCC1; conditions: Aspergillus fumigatus Af293; remark: listed apart in the source
[26] = substrate: O=P(O)(O)OP(=O)(O)OCc1ccc(Br)cc1; conditions: Aspergillus fumigatus Af293; remark: listed apart in the source
[27] = substrate: CCC(=CCOP(=O)(O)OP(=O)(O)O)CC; conditions: Aspergillus fumigatus Af293; remark: listed apart in the source
[28] = substrate: O=P(O)(O)OP(=O)(O)OCC1=CCCCC1; conditions: Aspergillus fumigatus Af293; remark: listed apart in the source
[29] = substrate: O=P(O)(O)OP(=O)(O)OCc1ccccc1; conditions: Aspergillus fumigatus Af293; remark: listed apart in the source
[30] = substrate: O=P(O)(O)OP(=O)(O)OCc1ccc(F)cc1; conditions: Aspergillus fumigatus Af293; remark: listed apart in the source
[31] = substrate: C/C(Cl)=C/COP(=O)(O)OP(=O)(O)O; conditions: Aspergillus fumigatus Af293; remark: listed apart in the source
[32] = substrate: C/C=C/COP(=O)(O)OP(=O)(O)O; conditions: Aspergillus fumigatus Af293; remark: listed apart in the source
[33] = substrate: O=P(O)(O)OP(=O)(O)OCc1ccc(Cl)cc1; conditions: Aspergillus fumigatus Af293; remark: listed apart in the source
[34] = substrate: C/C(Br)=C/COP(=O)(O)OP(=O)(O)O; conditions: Aspergillus fumigatus Af293
[35] = substrate: COc1cccc(COP(=O)(O)OP(=O)(O)O)c1; conditions: Aspergillus fumigatus Af293; remark: listed apart in the source
[36] = substrate: C=C/C=C(\C)COP(=O)(O)OP(=O)(O)O; conditions: Aspergillus fumigatus Af293; remark: listed apart in the source
[37] = substrate: O=P(O)(O)OP(=O)(O)OCC=C1CCCC1; conditions: Aspergillus fumigatus Af293; remark: listed apart in the source
[38] = substrate: COc1ccccc1COP(=O)(O)OP(=O)(O)O; conditions: Aspergillus fumigatus Af293; remark: listed apart in the source
[39] = substrate: C=C/C=C/COP(=O)(O)OP(=O)(O)O; conditions: Aspergillus fumigatus Af293; remark: listed apart in the source
[40] = substrate: CC/C(C)=C/COP(=O)(O)OP(=O)(O)O; conditions: Aspergillus fumigatus Af293; remark: listed apart in the source
[41] = substrate: C/C=C/C=C(\C)COP(=O)(O)OP(=O)(O)O; conditions: Aspergillus fumigatus Af293; remark: listed apart in the source
[42] = substrate: O=P(O)(O)OP(=O)(O)OCC=C1CCCCC1; conditions: Aspergillus fumigatus Af293; remark: listed apart in the source
[43] = substrate: O=P(O)(O)OP(=O)(O)OCc1ccc(Br)cc1; conditions: Aspergillus fumigatus Af293; remark: listed apart in the source
[44] = substrate: CCC(=CCOP(=O)(O)OP(=O)(O)O)CC; conditions: Aspergillus fumigatus Af293; remark: listed apart in the source
[45] = substrate: CC(C)=C/C=C/COP(=O)(O)OP(=O)(O)O; conditions: Aspergillus fumigatus Af293; remark: listed apart in the source

O=C1NC(O)c2c1c1c3ccccc3[nH]c1c1[nH]c3ccccc3c21 (stereo not given)
IC50 (HCT-116): 11 µM

O=C1NC(O)c2c1c1c3cc(CC4=CCCCC4)ccc3[nH]c1c1[nH]c3ccccc3c21 (stereo not given)
IC50 (HCT-116): 61 µM

Cc1ccc(COP(=O)(O)OP(=O)(O)O)cc1
Activity [1]: inactive

CCC(=CCc1ccc2[nH]c3c4[nH]c5ccccc5c4c4c(c3c2c1)C(=O)NC4O)CC (stereo not given)
IC50 (HCT-116): 35 µM

O=C1NC(O)c2c1c1c3cc(CC=C4CCCCC4)ccc3[nH]c1c1[nH]c3ccccc3c21 (stereo not given)
IC50 (HCT-116): 31 µM

C=C(C)COP(=O)(O)OP(=O)(O)O
Activity [1]: inactive

COc1cc(COP(=O)(O)OP(=O)(O)O)cc(OC)c1OC
Activity [1]: inactive

COc1ccc(COP(=O)(O)OP(=O)(O)O)cc1OC
Activity [1]: inactive

CC(=O)COP(=O)(O)OP(=O)(O)O
Activity [1]: inactive

O=C1NC(O)c2c1c1c3cc(CC=C4CCCC4)ccc3[nH]c1c1[nH]c3ccccc3c21 (stereo not given)
IC50 (HCT-116): 58 µM

CC/C(C)=C/Cc1ccc2[nH]c3c4[nH]c5ccccc5c4c4c(c3c2c1)C(=O)NC4O (stereo not given)
IC50 (HCT-116): 38 µM

O=[N+]([O-])c1ccc(COP(=O)(O)OP(=O)(O)O)cc1
Activity [1]: inactive

COc1ccc(COP(=O)(O)OP(=O)(O)O)c(OC)c1
Activity [1]: inactive

O=P(O)(O)OP(=O)(O)OCc1cc(F)cc(F)c1
Activity [1]: inactive

COc1ccc(COP(=O)(O)OP(=O)(O)O)cc1
Activity [1]: inactive

CC(C)=CCc1ccc2[nH]c3c4[nH]c5ccccc5c4c4c(c3c2c1)C(=O)NC4O (stereo not given)
IC50 (HCT-116): 62 µM

B1: Tryptophan dimethylallyltransferase (Neosartorya fumigata (strain ATCC MYA-4609 / Af293 / CBS 101355 / FGSCA1100) (Aspergillus fumigatus)), Q50EL0 (protein)
chain: T1 sequence (whole entry)
kcat [2]: 0.00267 s⁻¹
kcat [3]: 0.0227 s⁻¹
kcat [4]: 0.0046 s⁻¹
kcat [5]: 0.0217 s⁻¹
kcat [6]: 0.0095 s⁻¹
kcat [7]: 0.00327 s⁻¹
kcat [8]: 0.00283 s⁻¹
kcat [9]: 0.337 s⁻¹
kcat [10]: 0.084 s⁻¹
kcat [11]: 0.0322 s⁻¹
kcat [12]: 0.433 s⁻¹
kcat [13]: 0.165 s⁻¹
kcat [14]: 0.282 s⁻¹
kcat [15]: 0.0533 s⁻¹
kcat [16]: 0.00223 s⁻¹
kcat [17]: 0.108 s⁻¹
kcat [18]: 0.467 s⁻¹
Km [19]: 220 µM
Km [20]: 400 µM
Km [21]: 140 µM
Km [22]: 730 µM
Km [23]: 310 µM
Km [24]: 570 µM
Km [25]: 1400 µM
Km [26]: 320 µM
Km [27]: 370 µM
kcat/Km [28]: 16.7 M⁻¹ s⁻¹
kcat/Km [29]: 103 M⁻¹ s⁻¹
kcat/Km [30]: 11.5 M⁻¹ s⁻¹
kcat/Km [31]: 41.7 M⁻¹ s⁻¹
kcat/Km [32]: 65 M⁻¹ s⁻¹
kcat/Km [33]: 7.67 M⁻¹ s⁻¹
kcat/Km [34]: 21.7 M⁻¹ s⁻¹
kcat/Km [35]: 3.83 M⁻¹ s⁻¹
kcat/Km [36]: 267 M⁻¹ s⁻¹
kcat/Km [37]: 267 M⁻¹ s⁻¹
kcat/Km [38]: 56.7 M⁻¹ s⁻¹
kcat/Km [39]: 650 M⁻¹ s⁻¹
kcat/Km [40]: 350 M⁻¹ s⁻¹
kcat/Km [41]: 200 M⁻¹ s⁻¹
kcat/Km [42]: 36.7 M⁻¹ s⁻¹
kcat/Km [43]: 7 M⁻¹ s⁻¹
kcat/Km [44]: 283 M⁻¹ s⁻¹
kcat/Km [45]: 433 M⁻¹ s⁻¹
